One assay concerns the target T1, Toll-like receptor 8 (Homo sapiens, UniProt Q9NR97).
T1 sequence (Q9NR97 whole entry): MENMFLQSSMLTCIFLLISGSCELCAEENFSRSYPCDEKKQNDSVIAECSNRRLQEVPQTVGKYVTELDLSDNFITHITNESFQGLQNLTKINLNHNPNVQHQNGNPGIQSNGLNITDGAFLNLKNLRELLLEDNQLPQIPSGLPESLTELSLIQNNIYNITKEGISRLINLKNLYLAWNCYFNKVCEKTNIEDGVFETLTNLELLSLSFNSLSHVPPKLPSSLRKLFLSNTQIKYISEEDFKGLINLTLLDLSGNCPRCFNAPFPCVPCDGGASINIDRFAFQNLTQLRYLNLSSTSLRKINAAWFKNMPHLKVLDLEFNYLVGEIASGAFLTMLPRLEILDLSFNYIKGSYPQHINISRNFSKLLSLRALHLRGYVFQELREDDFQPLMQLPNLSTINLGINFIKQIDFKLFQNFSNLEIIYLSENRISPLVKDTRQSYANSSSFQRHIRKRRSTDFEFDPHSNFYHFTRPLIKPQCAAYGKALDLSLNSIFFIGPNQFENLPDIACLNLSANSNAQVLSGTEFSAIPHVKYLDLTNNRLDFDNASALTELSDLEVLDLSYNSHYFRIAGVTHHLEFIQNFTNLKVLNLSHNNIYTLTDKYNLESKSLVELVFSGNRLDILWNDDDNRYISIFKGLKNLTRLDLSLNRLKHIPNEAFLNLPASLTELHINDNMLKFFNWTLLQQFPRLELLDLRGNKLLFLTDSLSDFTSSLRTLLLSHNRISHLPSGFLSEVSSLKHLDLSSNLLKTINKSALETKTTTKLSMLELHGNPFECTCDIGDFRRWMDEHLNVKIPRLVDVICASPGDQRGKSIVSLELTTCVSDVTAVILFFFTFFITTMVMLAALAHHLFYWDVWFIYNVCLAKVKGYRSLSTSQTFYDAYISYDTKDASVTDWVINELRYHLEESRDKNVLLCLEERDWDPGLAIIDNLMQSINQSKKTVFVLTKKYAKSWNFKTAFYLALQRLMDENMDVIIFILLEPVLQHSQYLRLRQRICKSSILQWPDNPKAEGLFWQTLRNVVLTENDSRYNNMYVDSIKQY
Put plainly: Agonist activity at human TLR-8 expressed in HEK293 cells after 24 hrs by SEAP reporter gene assay. Format: cell-based. In short, it runs like this:
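HEK-293 cells transfected with human TLR-7 or TLR-8 plus NF-κB-inducible SEAP reporter; stimulated with 30 μM compound in DMEM/10% FBS for 24 h. Supernatant incubated with Quanti-blue substrate 1 h at 37 °C; SEAP read as absorbance at 650 nm.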

Assay [1] deals with T2, TLR7 and TLR8 (Mus musculus) (UniProt P58681+P58682). Put plainly: Agonist activity at TLR7/TLR8 in C57BL/6 mouse BMDC assessed as induction of IL-12p40 production at 30 uM after 3 days by flow cytometric analysis. Format: protein assay. A digest of the protocol:
(§1)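 BMDCs from femoral marrow of 6−8-week C57BL/6 mice; red cells lysed (0.83% NH₄Cl, 0.1% KHCO₃, 0.009% EDTA); 5 million cells per well cultured six days in complete RPMI with mouse GM-CSF 20 ng/mL. Stimulated with 30 μM compound for 3 days; supernatant cytokines quantified by flow cytometric bead array; measured in triplicate.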
For orientation: In flow cytometry, cells or beads pass a laser one at a time.

In another assay the target is T3, Toll-like receptor 7 (Homo sapiens, UniProt Q9NYK1).
T3 sequence (Q9NYK1 whole entry): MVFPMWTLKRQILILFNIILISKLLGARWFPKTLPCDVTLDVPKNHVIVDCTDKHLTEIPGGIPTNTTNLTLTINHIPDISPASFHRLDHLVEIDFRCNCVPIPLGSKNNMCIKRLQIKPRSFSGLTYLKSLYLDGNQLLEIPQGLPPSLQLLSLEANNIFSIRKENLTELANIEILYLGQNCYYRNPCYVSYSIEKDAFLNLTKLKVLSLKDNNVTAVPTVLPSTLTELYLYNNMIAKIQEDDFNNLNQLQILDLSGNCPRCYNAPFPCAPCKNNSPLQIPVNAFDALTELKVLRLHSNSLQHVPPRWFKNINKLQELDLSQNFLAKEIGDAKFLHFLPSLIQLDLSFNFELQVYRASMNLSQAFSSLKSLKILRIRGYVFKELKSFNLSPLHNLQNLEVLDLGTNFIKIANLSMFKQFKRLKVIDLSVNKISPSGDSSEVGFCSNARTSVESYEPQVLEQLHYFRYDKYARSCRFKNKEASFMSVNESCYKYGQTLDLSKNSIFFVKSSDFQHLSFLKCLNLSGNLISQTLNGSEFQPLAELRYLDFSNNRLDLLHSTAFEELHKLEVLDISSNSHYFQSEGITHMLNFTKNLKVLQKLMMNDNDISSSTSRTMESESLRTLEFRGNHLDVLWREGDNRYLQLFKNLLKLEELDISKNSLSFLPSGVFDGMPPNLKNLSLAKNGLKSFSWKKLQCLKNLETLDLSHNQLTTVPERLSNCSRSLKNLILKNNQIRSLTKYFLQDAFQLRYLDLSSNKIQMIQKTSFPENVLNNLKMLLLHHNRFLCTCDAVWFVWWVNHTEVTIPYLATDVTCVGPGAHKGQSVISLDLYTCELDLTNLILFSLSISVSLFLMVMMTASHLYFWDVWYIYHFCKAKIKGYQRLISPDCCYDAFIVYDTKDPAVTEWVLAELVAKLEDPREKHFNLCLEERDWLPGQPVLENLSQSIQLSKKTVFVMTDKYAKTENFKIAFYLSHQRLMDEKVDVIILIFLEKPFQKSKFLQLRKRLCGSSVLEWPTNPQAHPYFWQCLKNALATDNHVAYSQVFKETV
Put plainly: Agonist activity at human TLR-7 expressed in HEK293 cells after 24 hrs by SEAP reporter gene assay. The class given is cell-based. (In general: Reporter assays use an easily measured gene product as a stand-in for the process of interest.)

The target in assay [2] is T2, TLR7 and TLR8 (Mus musculus). Put plainly: Agonist activity at TLR7/TLR8 in C57BL/6 mouse BMDC assessed as induction of TNF-alpha production at 30 uM after 3 days by flow cytometric analysis. Format: protein assay. A digest of the protocol: as §1
The target is the same in assay [3]. Description: Agonist activity at TLR7/TLR8 in C57BL/6 mouse BMDC assessed as induction of IL-1beta production at 30 uM after 3 days by flow cytometric analysis. The class given is protein assay. In short, it runs like this: as §1
Assay [4] has the same target. Put plainly: Agonist activity at TLR7/TLR8 in C57BL/6 mouse BMDC assessed as induction of IL-10 production at 30 uM after 3 days by flow cytometric analysis. Format: protein assay. A digest of the protocol: as §1
The target in assay [5] is T4, TLR7 and TLR8 (Homo sapiens) (UniProt Q9NYK1+Q9NR97). Description: Agonist activity at TLR7/TLR8 in human PBMC assessed as induction of IFN-gamma production at 22.5 uM after 24 hrs by flow cytometric analysis. The class given is protein assay. A digest of the protocol: (§2)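 PBMCs isolated by Ficoll from three independent donors, plated in triplicate at 5 × 10⁵ cells per well, exposed to 22.5 μM compound for 24 h. Medium assayed for TNF-α and IFN-γ by flow cytometric bead array, IFN-α by ELISA.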

In assay [6] the target is T4, TLR7 and TLR8 (Homo sapiens). Description: Agonist activity at TLR7/TLR8 in human PBMC assessed as induction of IFN-alpha production at 22.5 uM after 24 hrs by ELISA. Format: protein assay. In short, it runs like this: as §2
(An ELISA detects its analyte on a solid surface through an enzyme-linked reagent.)

Assay [7] has the same target. Description: Agonist activity at TLR7/TLR8 in human PBMC assessed as induction of TNF-alpha production at 22.5 uM after 24 hrs by flow cytometric analysis. The class given is protein assay. In short, it runs like this:
as §2

Active and inactive are the calls of the source. The rule behind the calls is not given here.

T2 sequence (P58681 whole entry, looked up): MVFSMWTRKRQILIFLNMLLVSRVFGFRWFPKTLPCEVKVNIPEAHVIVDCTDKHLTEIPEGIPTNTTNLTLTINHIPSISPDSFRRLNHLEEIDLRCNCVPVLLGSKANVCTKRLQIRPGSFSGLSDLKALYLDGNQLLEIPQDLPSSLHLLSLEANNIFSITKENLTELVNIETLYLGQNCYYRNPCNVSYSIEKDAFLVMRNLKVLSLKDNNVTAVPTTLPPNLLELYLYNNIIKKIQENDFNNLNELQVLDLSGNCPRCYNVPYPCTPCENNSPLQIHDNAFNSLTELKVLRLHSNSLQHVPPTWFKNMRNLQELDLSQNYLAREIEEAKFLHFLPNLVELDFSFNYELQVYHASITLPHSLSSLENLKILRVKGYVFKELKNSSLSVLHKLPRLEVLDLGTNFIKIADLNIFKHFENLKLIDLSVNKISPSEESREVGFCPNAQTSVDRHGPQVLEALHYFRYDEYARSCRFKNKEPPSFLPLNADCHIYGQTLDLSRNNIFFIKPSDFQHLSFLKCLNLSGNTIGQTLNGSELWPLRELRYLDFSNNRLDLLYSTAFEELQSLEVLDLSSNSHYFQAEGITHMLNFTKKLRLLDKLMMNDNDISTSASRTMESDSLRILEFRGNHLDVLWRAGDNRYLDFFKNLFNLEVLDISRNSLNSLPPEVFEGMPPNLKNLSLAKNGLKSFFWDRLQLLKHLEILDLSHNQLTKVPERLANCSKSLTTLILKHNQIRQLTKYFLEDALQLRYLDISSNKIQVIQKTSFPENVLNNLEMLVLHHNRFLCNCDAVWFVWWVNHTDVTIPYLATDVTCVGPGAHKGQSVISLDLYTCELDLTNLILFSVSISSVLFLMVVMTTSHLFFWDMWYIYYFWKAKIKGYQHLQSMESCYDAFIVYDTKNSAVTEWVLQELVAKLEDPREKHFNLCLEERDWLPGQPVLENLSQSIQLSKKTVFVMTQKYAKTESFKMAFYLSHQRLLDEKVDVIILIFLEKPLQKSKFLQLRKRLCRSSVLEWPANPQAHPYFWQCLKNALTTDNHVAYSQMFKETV
T2 sequence (P58682 whole entry, looked up): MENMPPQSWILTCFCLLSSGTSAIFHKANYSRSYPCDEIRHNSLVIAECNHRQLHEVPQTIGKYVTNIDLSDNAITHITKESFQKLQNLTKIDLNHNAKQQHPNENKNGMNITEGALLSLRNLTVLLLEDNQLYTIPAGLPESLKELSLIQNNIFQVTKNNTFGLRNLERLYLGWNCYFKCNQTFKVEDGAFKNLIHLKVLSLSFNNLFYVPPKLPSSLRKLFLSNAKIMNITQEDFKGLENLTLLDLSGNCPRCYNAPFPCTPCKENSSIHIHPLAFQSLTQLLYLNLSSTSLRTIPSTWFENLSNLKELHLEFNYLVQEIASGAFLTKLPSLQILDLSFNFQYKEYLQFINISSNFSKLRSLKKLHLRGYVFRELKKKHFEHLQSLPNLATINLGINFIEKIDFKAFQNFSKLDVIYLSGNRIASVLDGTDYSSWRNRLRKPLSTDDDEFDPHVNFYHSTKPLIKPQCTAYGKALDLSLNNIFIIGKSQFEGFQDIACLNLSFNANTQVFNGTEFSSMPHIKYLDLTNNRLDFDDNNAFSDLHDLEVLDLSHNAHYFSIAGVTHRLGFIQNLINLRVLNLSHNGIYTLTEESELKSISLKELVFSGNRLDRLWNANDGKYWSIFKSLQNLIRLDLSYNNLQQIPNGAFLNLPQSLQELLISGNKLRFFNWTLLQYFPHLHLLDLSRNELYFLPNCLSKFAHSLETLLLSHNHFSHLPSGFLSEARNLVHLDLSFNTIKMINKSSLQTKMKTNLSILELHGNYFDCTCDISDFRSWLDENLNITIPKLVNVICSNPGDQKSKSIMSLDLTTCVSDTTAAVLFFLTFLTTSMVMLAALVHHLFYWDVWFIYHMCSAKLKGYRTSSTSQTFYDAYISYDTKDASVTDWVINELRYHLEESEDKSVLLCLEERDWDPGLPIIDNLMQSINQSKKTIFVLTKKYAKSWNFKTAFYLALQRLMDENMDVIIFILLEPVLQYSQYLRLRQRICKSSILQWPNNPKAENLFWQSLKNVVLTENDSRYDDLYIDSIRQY

By EC50 is commonly meant the concentration giving half of the maximal effect. `COC(=O)c1ccc2c(c1)nc(N)c1ncn(CC(C)(C)O)c12`: the EC50 result on Toll-like receptor 8 and at Toll-like receptor 7 (hek293) was “Not Active” throughout. Further, the Activity was found to be 8 pg/mL in assay [1], 40 pg/mL in [2], 6 pg/mL in [3] and 9 pg/mL in assay [4].

For `CCCCc1nc2c(N)nc3cc(C(=O)OC)ccc3c2n1CC(C)O` (racemic), the Activity came to 533 pg/mL in [1], 1200 pg/mL in assay [2], 275 pg/mL in assay [3] and 22 pg/mL in assay [4]. The result in [5], in assay [6] and in assay [7] was Active.

Take `CCCCc1nc2c(N)nc3cc(C(=O)OC)ccc3c2n1CC(C)(C)O`: the Activity in assay [1] was found to be 393 pg/mL; in assay [2], 1100 pg/mL; in assay [3], 108 pg/mL; in assay [4], 24 pg/mL. In addition, the concentration giving a half-maximal response (EC50) at Toll-like receptor 7 (read-out: EC50) amounted to 1.5 µM.

As to `CCc1nc2c(N)nc3cc(C(=O)OC)ccc3c2n1CC(C)(C)O`, the 50% effective concentration (EC50) result at Toll-like receptor 8 is recorded as “Not Active”. Moreover, the Activity was 78 pg/mL in assay [1], 1170 pg/mL in [2], 11 pg/mL in [3] and 24 pg/mL in assay [4].

For `CCOCc1nc2c(N)nc3ccccc3c2n1CC(C)(C)O`, the Activity worked out at 236 pg/mL in assay [1], 1740 pg/mL in assay [2], 16 pg/mL in assay [3] and 49 pg/mL in assay [4]. The result in assay [7] was Active.

As to `CCCCc1nc2c(N)nc3cc(C(=O)OC)ccc3c2n1CCOCc1ccccc1`, the Activity in assay [1] was determined as 136 pg/mL; in assay [2] it was 2240 pg/mL; in [3], 104 pg/mL; in [4] it was 25 pg/mL.

As to `COC(=O)c1ccc2c(c1)nc(N)c1nc(Cc3ccccc3)n(CC(C)(C)O)c12`, the concentration for a half-maximal effect (EC50) result on Toll-like receptor 8 is “Not Active”. The Activity worked out at 500 pg/mL in assay [1], 971 pg/mL in assay [2], 60 pg/mL in assay [3] and 15 pg/mL in assay [4].

In the case of `CCCCc1nc2c(N)nc3cc(C(=O)OC)ccc3c2n1C[C@@H](C)O`, the Activity in [1] came to 416 pg/mL; in assay [2], 1160 pg/mL; in assay [3], 157 pg/mL; in assay [4] it was 20 pg/mL. Also, the result in [5], in assay [6] and in assay [7] was Active.

`CCCc1nc2c(N)nc3cc(C(=O)OC)ccc3c2n1CC(C)(C)O`: the concentration giving a half-maximal response (EC50) entry on Toll-like receptor 8 is “Not Active”. In addition, the Activity in assay [1] worked out at 365 pg/mL; in [2], 1170 pg/mL; in assay [3], 33 pg/mL; in assay [4], 23 pg/mL.

Regarding `CCCCCc1nc2c(N)nc3cc(C(=O)OC)ccc3c2n1CC(C)(C)O`, the Activity is 312 pg/mL in [1], 1810 pg/mL in assay [2], 1010 pg/mL in assay [3] and 37 pg/mL in assay [4]. Besides, the outcome in assay [5], in assay [6] and in assay [7] was Active.

On to `CCCCc1nc2c(N)nc3cc(C(=O)OC)ccc3c2n1CCO`, for which the Activity in [1] worked out at 290 pg/mL; in assay [2], 1210 pg/mL; in assay [3], 109 pg/mL; in assay [4], 18 pg/mL.

On to `CCCCc1nc2c(N)nc3cc(C(=O)OC)ccc3c2n1C[C@H](C)O`, for which the Activity in assay [1] turned out to be 597 pg/mL; in assay [2] it was 1190 pg/mL; in [3] it was 301 pg/mL; in [4] it was 25 pg/mL. The outcome in [5], in assay [6] and in assay [7] was Active.

Turning to `COC(=O)c1ccc2c(c1)nc(N)c1nc(C)n(CC(C)(C)O)c12`, the EC50 result on Toll-like receptor 8 is “Not Active”. In addition, the Activity came out at 73 pg/mL in assay [1], 819 pg/mL in assay [2], 13 pg/mL in [3] and 27 pg/mL in assay [4].

For the compound `CCCCc1nc2c(N)nc3cc(C(=O)OC)ccc3c2n1CCOC`, the EC50 result at Toll-like receptor 8 is “Not Active”. The Activity came out at 267 pg/mL in [1], 1370 pg/mL in assay [2], 484 pg/mL in assay [3] and 22 pg/mL in assay [4].

In the case of `CC(C)Cn1cnc2c(N)nc3ccccc3c21` [IMIQUIMOD], the EC50 result on Toll-like receptor 8 was “Not Active”; on Toll-like receptor 7 (read-out: EC50) it was 10.7 µM. Further, the Activity in assay [1] was found to be 133 pg/mL; in assay [2] it was 308 pg/mL; in assay [3] it was 19 pg/mL; in [4], 17 pg/mL.

The values are drawn from ChEMBL document CHEMBL3112466, “Structure-activity relationship analysis of imidazoquinolines with Toll-like receptors 7 and 8 selectivity and enhanced cytokine induction” (J Med Chem, 2014).
